The text below walks through data of ChEMBL document CHEMBL4308856, “Novel 5-(quinuclidin-3-ylmethyl)-1,2,4-oxadiazoles to investigate the activation of the α7 nicotinic acetylcholine receptor subtype: Synthesis and electrophysiological evaluation” (Eur J Med Chem, 2018).

The source made the active and inactive calls. The rule behind the calls is not given here. Where only a bound is given, the exact number is not on record here.

Holding throughout (format): cell-based
Test [1] has as its target T1, Neuronal acetylcholine receptor subunit alpha-7 (Homo sapiens, UniProt P36544). In words: Ratio of partial agonist activity at human alpha7 nAChR expressed in Xenopus laevis oocytes assessed as increase in peak current amplitude relative to ACh to partial agonist activity at human alpha7 nAChR expressed in Xenopus laevis oocytes assessed as increase in net charge relative to ACh. In short, it runs like this: (§1)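 Human α7 nAChR expressed in Xenopus laevis oocytes, two-electrode voltage clamp at −60 mV with 3 M KCl electrodes. Ringer's with atropine, pH 7.2, perfused at 2 mL/min. Compound was applied at 30 μM for 12 s with a 181 s washout. Peak current and net charge were each normalized to the mean of two prior 60 μM ACh controls in the same oocyte; the peak/net-charge ratio was taken. Mean ± SEM, at least four oocytes.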

Test [2] has as its target T1, Neuronal acetylcholine receptor subunit alpha-7. In words: Partial agonist activity at human alpha7 nAChR expressed in Xenopus laevis oocytes assessed as increase in net charge at 30 uM at -60 mV holding potential treated for 12 secs followed by compound washout for 181 secs by whole cell two electrode voltage-clamp assay relative to ACh. Summed up:
as §1
For orientation: Two-electrode voltage clamp holds a large cell at a set potential and records current.

Test [3] has the same target. As to the kind of experiment: Antagonist activity at human alpha7 nAChR expressed in Xenopus laevis oocytes assessed as Ach-induced response by measuring residual activity at 30 uM at -60 mV holding potential treated for 12 secs followed by compound washout for 181 secs by whole cell two electrode voltage-clamp assay (Rvb =60%).
Test [4] has the same target. In words: Antagonist activity at human alpha7 nAChR expressed in Xenopus laevis oocytes assessed as inhibition of post control Ach-induced response by measuring residual activity at 30 uM at -60 mV holding potential treated for 12 secs followed by compound washout for 181 secs by whole cell two electrode voltage-clamp assay (Rvb =60%).
Test [5] has the same target. As to the kind of experiment: Ratio of Silent agonist activity at human alpha7 nAChR expressed in Xenopus laevis oocytes assessed as increase in net charge in presence of type 2 PAM PNU-120596 relative to ACh to partial agonist activity at human alpha7 nAChR expressed in Xenopus laevis oocytes assessed as increase in net charge relative to ACh. In short, it runs like this:
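PNU effectiveness: net-charge response of human α7 nAChR (Xenopus oocytes, −60 mV clamp) to compound co-applied with 10 μM PNU-120596, divided by the response to compound alone. Both responses were normalized to 60 μM ACh controls, with 12 s applications and 181 s washout.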

Test [6] deals with T2, Neuronal acetylcholine receptor; alpha3/beta4 (Homo sapiens) (UniProt P30926+P32297). In words: Antagonist activity at human alpha3beta4 nAChR expressed in Xenopus laevis oocytes assessed as inhibition of post-control Ach-induced channel activation at 30 uM at -60 mV holding potential treated for 6 secs followed by compound washout for 241 secs by whole cell two electrode voltage-clamp assay.

In test [7] the target is T1, Neuronal acetylcholine receptor subunit alpha-7. In words: Silent agonist activity at human alpha7 nAChR expressed in Xenopus laevis oocytes assessed as increase in net charge at 30 uM at -60 mV holding potential treated for 12 secs followed by compound washout for 181 secs in presence of type 2 PAM PNU-120596 by whole cell two electrode voltage-clamp assay relative to ACh. Summed up: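 α7 (human) expressed in Xenopus oocytes, voltage-clamped at −60 mV, Ringer's pH 7.2 with atropine at 2 mL/min. Compound (3, 10 or 30 μM) was co-applied with PNU-120596 for 12 s, then washed out for 181 s. Net charge was expressed relative to the mean of two preceding 60 μM ACh control responses in the same oocyte. Mean ± SEM, at least four oocytes.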

Test [8] shares this target. As to the kind of experiment: Partial agonist activity at human alpha7 nAChR expressed in Xenopus laevis oocytes assessed as increase in peak current amplitude at 30 uM at -60 mV holding potential treated for 12 secs followed by compound washout for 181 secs by whole cell two electrode voltage-clamp assay relative to ACh. Summed up:
as §1

Test [9] concerns the target T2, Neuronal acetylcholine receptor; alpha3/beta4 (Homo sapiens). In words: Antagonist activity at human alpha3beta4 nAChR expressed in Xenopus laevis oocytes assessed as inhibition of Ach-induced channel activation at 30 uM at -60 mV holding potential treated for 6 secs followed by compound washout for 241 secs by whole cell two electrode voltage-clamp assay.
The target in test [10] is T1, Neuronal acetylcholine receptor subunit alpha-7. As to the kind of experiment: Partial agonist activity at human alpha7 nAChR expressed in Xenopus laevis oocytes assessed as increase in net charge at 3 uM at -60 mV holding potential treated for 12 secs followed by compound washout for 181 secs by whole cell two electrode voltage-clamp assay relative to ACh. Summed up:
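Human α7 nAChR in Xenopus oocytes under two-electrode voltage clamp at −60 mV, perfused with Ringer's (pH 7.2, atropine) at 2 mL/min. Compound was given alone at 3 μM as a 12 s application followed by 181 s washout. Net-charge response was normalized to the average of two initial 60 μM ACh controls from the same oocyte.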

The target is the same in test [11]. As to the kind of experiment: Partial agonist activity at human alpha7 nAChR expressed in Xenopus laevis oocytes at -60 mV holding potential treated for 12 secs followed by compound washout for 181 secs by whole cell two electrode voltage-clamp assay relative to ACh.

T1 sequence (P36544 whole entry, the tested form may be a part): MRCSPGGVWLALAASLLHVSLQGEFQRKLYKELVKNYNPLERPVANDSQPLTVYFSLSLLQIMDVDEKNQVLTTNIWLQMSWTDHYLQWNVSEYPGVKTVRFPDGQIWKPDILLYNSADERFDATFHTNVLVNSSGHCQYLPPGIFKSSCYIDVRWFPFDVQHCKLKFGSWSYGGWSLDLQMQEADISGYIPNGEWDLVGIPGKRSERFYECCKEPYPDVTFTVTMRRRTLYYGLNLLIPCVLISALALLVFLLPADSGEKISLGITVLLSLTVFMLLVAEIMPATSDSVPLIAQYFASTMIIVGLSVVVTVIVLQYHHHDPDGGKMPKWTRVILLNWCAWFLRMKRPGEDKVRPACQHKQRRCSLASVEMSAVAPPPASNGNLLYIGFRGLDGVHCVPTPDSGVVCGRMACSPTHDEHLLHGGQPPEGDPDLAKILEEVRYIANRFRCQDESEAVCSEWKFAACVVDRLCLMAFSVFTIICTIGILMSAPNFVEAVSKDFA

`C[N+]12CCC(CC1)C(Cc1nc(-c3cccc(C(F)(F)F)c3)no1)C2` (stereo unspecified): the Ratio stood at 2.2 in [1] and 3 in test [5]. Besides, the fold change (FC) in test [2] was 0.035; in test [7], 0.1; in [8] it was 0.077. For the same compound, the values for the Activity in test [3] and in test [4] were 10% and 60%, respectively. Also, the inhibition entry in [6] is “inactive”. For the same compound, in [9], the inhibition result is “Active”.

Turning to `c1coc(-c2noc(CC3CN4CCC3CC4)n2)c1` (stereo unspecified), the Ratio in test [1] was determined as 3.73; in test [5], 56. The fold change (FC) in test [10] was determined as 0.15; in test [2], 0.575; in test [7], 32.3; in test [8], 2.14. Further, in test [11], the EC50 (in general, the concentration that produces a half-maximal response) was less than 30 µM.
